The record followed here is ChEMBL document CHEMBL1134354, “Anti-AIDS agents. 42. Synthesis and anti-HIV activity of disubstituted (3'R,4'R)-3',4'-di-O-(S)-camphanoyl-(+)-cis-khellactone analogues” (J Med Chem, 2001).

Calls of active or inactive are those of the source. The calls are words filed in the database; no cut-off is given here. Some results are limits rather than exact numbers.

The subject of data set [1] is H9. The experiment in a line: Inhibitory activity against HIV-1 replication in H9 lymphocytes. Format: functional, cell-based. The following applies: Homo sapiens. The method, boiled down: (§1)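 They were infected with HIV-1 at a moi of 0.1–0.01 for 4 h, washed three times, and then cultured for 4 days with graded drug concentrations; AZT was run as a control. Day-4 cell-free supernatant p24 was measured by ELISA. Toxicity was measured by Coulter counts of mock-infected cells.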

In data set [2] the test system is H9. The experiment in a line: Toxicity was determined in H9 lymphocytes. Format: functional, cell-based. Conditions: Homo sapiens. The essentials: as §1
A short description of data set [3]: Therapeutic index is the ratio of IC50 to EC50 in H9 lymphocytes. The class given is cell-based. The following applies: human, read-out: TI. The method, boiled down:
as §1

Data set [4] has as its system H9. The experiment in a line: Inhibitory activity against HIV-1 replication in H9 lymphocytes; NS= no suppression. Format: functional, cell-based. Conditions: Homo sapiens. The method, boiled down:
as §1

The compound `Cc1cc2c(C)cc3c(c2oc1=O)[C@@H](OC(=O)C12CCC(C)(C(=O)O1)C2(C)C)[C@@H](OC(=O)C12CCC(C)(C(=O)O1)C2(C)C)C(C)(C)O3` (stereo partly drawn) gave an EC50 in the data set on H9 [1] of 9.1 nM. In addition, the half-inhibitory concentration (IC50) in the data set with H9 [2] was more than 154000 nM. Also, the selectivity ratio in data set [3] was more than 16900.
For `Cc1c(Cl)c(=O)oc2c3c(ccc12)OC(C)(C)[C@H](OC(=O)C12CCC(C)(C(=O)O1)C2(C)C)[C@@H]3OC(=O)C12CCC(C)(C(=O)O1)C2(C)C` (stereo partly drawn), in that order: 2.01 nM, 104000 nM and 51700.
`Cc1c(C)c2ccc3c(c2oc1=O)[C@@H](OC(=O)C12CCC(C)(C(=O)O1)C2(C)C)[C@@H](OC(=O)C12CCC(C)(C(=O)O1)C2(C)C)C(C)(C)O3` (stereo partly drawn) displayed a half-maximal effective concentration (EC50) in the data set on H9 [1] of 1.92 nM. The compound also had an IC50 in the data set on H9 [2] of more than 154000 nM. In addition, the selectivity ratio in data set [3] was more than 80200.
Compound `Cc1c(-c2ccccc2)c(=O)oc2c3c(ccc12)OC(C)(C)[C@H](OC(=O)C12CCC(C)(C(=O)O1)C2(C)C)[C@@H]3OC(=O)C12CCC(C)(C(=O)O1)C2(C)C` (stereo partly drawn) came in with a half-maximal effective concentration (EC50) with H9 [1] of 43700 nM. In the data set on H9 [2], this compound displayed an IC50 of more than 140000 nM. In data set [3], the selectivity ratio was more than 3.2.
In turn, `CC1(C)Oc2ccc3c4c(c(=O)oc3c2[C@@H](OC(=O)C23CCC(C)(C(=O)O2)C3(C)C)[C@H]1OC(=O)C12CCC(C)(C(=O)O1)C2(C)C)CCCC4` (stereo partly drawn) displayed an EC50 in the data set with H9 [1] of 2.12 nM. Besides, in the data set on H9 [2], the IC50 was more than 148000 nM. In data set [3], the selectivity ratio was more than 69800.
The matching figures for `COc1cc2c(c3oc(=O)cc(C)c13)[C@@H](OC(=O)C13CCC(C)(C(=O)O1)C3(C)C)[C@@H](OC(=O)C13CCC(C)(C(=O)O1)C3(C)C)C(C)(C)O2` (stereo partly drawn): 0.00721 nM, more than 150000 nM and more than 2.08e+07.
With `Cc1cc(=O)oc2c3c(cc(OCc4ccccc4)c12)OC(C)(C)[C@H](OC(=O)C12CCC(C)(C(=O)O1)C2(C)C)[C@@H]3OC(=O)C12CCC(C)(C(=O)O1)C2(C)C` (stereo partly drawn), the EC50 with H9 [1] amounted to 1540 nM. This compound also came in with a concentration for half-maximal inhibition (IC50) in the data set with H9 [2] of 135000 nM. Also, in data set [3], the selectivity ratio was 87.7.
In turn, `CC1(C)Oc2ccc3ccc(=O)oc3c2[C@@H](OC(=O)C23CCC(C)(C(=O)O2)C3(C)C)[C@H]1OC(=O)C12CCC(C)(C(=O)O1)C2(C)C` (stereo partly drawn) yielded an EC50 in the data set on H9 [1] of 0.256 nM. For the same compound, the selectivity ratio in data set [3] was 137000.
`Cc1cc2c(c3oc(=O)cc(C(C)C)c13)[C@@H](OC(=O)C13CCC(C)(C(=O)O1)C3(C)C)[C@@H](OC(=O)C13CCC(C)(C(=O)O1)C3(C)C)C(C)(C)O2` (stereo partly drawn) displayed an IC50 with H9 [2] of more than 147000 nM. Further, the NS result with H9 [4] is “inactive”.
`Cc1cc2c(c3oc(=O)cc(C)c13)[C@@H](OC(=O)C13CCC(C)(C(=O)O1)C3(C)C)[C@@H](OC(=O)C13CCC(C)(C(=O)O1)C3(C)C)C(C)(C)O2` (stereo partly drawn): in the data set with H9 [1], a half-maximal response (EC50) required 4.19 nM. The compound further showed a 50% inhibitory concentration (IC50) in the data set with H9 [2] of more than 154000 nM. Besides, the selectivity ratio in data set [3] is more than 36800.
